Experimental data taken from publication PMC3021469 (Investigative radiology, 2010).

Tests used:
[1] = commercial extracellular fluid agent, on the order of; ref not given; cited from earlier work
[2] = molecular target: human serum albumin (HSA) (Homo sapiens, UniProt P02768); type: physicochemical; conditions: albumin-bound; fit of variable temperature NMRD; (SD)
Outline: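 Samples were 0.1 mM Gd complex with 0.67 mM HSA (4.5% w/v) in pH 7.4 HEPES-buffered saline, Gd by ICP-MS. 1H NMRD profiles were recorded on a field-cycling relaxometer at 5, 15, 25 and 35 °C over 0.01–50 MHz (0.0002–1.2 T), with 22 points per curve. Variable-temperature profiles were fitted using a Lipari-Szabo treatment.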

Sequence of human serum albumin (HSA) (P02768 25-609): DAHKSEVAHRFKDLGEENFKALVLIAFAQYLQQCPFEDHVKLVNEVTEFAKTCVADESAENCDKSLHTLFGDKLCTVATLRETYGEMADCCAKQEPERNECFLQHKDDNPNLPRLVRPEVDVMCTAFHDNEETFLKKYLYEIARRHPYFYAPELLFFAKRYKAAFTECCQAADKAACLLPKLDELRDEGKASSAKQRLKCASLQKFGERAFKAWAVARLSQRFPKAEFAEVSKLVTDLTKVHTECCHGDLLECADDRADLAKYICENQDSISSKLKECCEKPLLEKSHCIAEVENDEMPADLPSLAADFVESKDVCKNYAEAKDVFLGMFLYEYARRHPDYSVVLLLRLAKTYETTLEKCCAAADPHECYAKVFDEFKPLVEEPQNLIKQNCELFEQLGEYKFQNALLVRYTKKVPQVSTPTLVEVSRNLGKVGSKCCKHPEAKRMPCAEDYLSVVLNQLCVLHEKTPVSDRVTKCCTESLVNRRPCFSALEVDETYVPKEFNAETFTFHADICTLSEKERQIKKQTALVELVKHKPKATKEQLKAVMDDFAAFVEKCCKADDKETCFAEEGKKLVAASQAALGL

Compound | relaxivity r1 [1] [mM⁻¹ s⁻¹] | F^2 (Lipari-Szabo order parameter) [2] | ΔH^‡ (activation energy for water exchange) [2] | Δ^2 (transient zero field splitting parameter) [2] | τv (correlation time of transient ZFS modulation) [2]
O=C([O-])CN(CCN(CC(=O)[O-])CC(=O)O)CCN(CC(=O)[O-])CC(=O)O.[Gd+3] [Gd-DTPA] | ~4 |  |  |  | 
Gd1b |  | 0.46 (0.01) | 42.3 (4.2) kJ/mol | 3.39 (0.12) 10^18 s^-2 | 22 (3) ps
